According to ChEMBL document CHEMBL4219195, “Discovery of a quinoline-based phenyl sulfone derivative as an antitrypanosomal agent” (Bioorg Med Chem Lett, 2018):
Activity calls are given as the source filed them. No cut-off for these calls is given here.

What was measured:
Trypanosoma brucei [1] = assay: Antitrypanosomal activity against Trypanosoma brucei 427 bloodstream forms assessed as parasitic growth inhibition after 48 hrs by alamar blue assay; assay type: functional, organism-based; conditions: Trypanosoma brucei, 427, 48 h
How it was run: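 Bloodstream forms in supplemented HMI-9 medium (10% FBS, 10% Serum Plus, cysteine, hypoxanthine, β-mercaptoethanol, thymidine, pyruvate, bathocuproinesulfonate, Tween 80), 5 × 10³ cells/well, compound exposure 48 h in DMSO. Alamar blue then added, 4 h at 37°C; fluorescence ex 530/em 590 nm. Triplicates; IC50 from 0.3–50 μM range; suramin positive control.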

HepG2 = assay: Cytotoxicity against human HepG2 cells assessed as decrease in cell viability after 72 hrs by MTT assay; assay type: cell-based; conditions: HepG2, 72 h
How it was run: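 HepG2 cells kept in DMEM:F12 with 10% FBS, pen/strep and 0.0125% Tween 80 at 37°C, 5% CO2. Cells trypsinized, seeded at 5 × 10⁵ cells/mL and left ~24 h, then given compounds in DMSO for 72 h. Medium replaced with MTT-containing medium for 1.5 h; formazan dissolved in DMSO; A550. Triplicates. Controls: 10% SDS, podophyllotoxin.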

[2] = target: Rhodesain (Trypanosoma brucei rhodesiense) (UniProt Q95PM0); assay: Inhibition of Trypanosoma brucei rhodesain expressed in Pichia pastoris at 20 uM using Z-phe-Arg-AMC as substrate preincubated for 1 hr followed by substrate addition by fluorescence assay
Sequence of Rhodesain (Trypanosoma brucei rhodesiense) (Q95PM0 1-450): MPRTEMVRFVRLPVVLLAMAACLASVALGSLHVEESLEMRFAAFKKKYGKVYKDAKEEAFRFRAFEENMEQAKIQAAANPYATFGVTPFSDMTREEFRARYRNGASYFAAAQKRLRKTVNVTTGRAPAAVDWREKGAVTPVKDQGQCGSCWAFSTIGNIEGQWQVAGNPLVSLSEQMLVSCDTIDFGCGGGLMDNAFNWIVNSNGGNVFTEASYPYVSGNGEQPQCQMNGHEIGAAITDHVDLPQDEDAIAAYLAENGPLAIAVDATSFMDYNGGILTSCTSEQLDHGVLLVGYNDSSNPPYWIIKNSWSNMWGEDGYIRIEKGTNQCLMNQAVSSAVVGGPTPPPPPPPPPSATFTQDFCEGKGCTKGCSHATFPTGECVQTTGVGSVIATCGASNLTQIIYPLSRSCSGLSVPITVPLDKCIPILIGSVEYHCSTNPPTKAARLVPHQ
How it was run: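 Enzyme at 0.8 nM final with compound at 20 μM final, 1 h preincubation in 50 mM sodium acetate pH 5.5 with 2 mM DTT and 0.01% Triton X-100. Z-Phe-Arg-AMC (10 μM) then added. Cleavage rate (RFU/sec) read at 25 °C, ex 355/em 460 nm. E-64 (10 μM) served as 100% inhibition control.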

[3] = target: Procathepsin L (Homo sapiens) (UniProt P07711); assay: Inhibition of human liver cathepsin L using Z-phe-Arg-AMC as substrate at 0.1 to 125 uM preincubated for 1 hr followed by substrate addition by fluorescence assay
Sequence of Procathepsin L (Homo sapiens) (P07711 114-333 limits assumed): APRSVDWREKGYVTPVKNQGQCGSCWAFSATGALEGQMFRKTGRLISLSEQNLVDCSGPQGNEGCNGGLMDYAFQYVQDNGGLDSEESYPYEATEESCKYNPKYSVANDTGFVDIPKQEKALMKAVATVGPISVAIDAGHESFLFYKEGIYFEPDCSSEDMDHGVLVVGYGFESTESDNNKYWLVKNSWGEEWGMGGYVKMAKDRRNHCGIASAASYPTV
How it was run: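 Human liver CatL at 0.58 nM in 400 mM sodium acetate pH 5.5 with 8 mM DTT, 4 mM EDTA and 0.01% Triton X-100. Enzyme and compound preincubated 1 h, then Z-Phe-Arg-AMC (20 μM) added. AMC fluorescence rate read at ex 355/em 460 nm, 25 °C.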

Rhodesain = Rhodesain (Trypanosoma brucei rhodesiense, UniProt Q95PM0); assay: Inhibition of Trypanosoma brucei rhodesain expressed in Pichia pastoris using Z-phe-Arg-AMC as substrate preincubated for 1 hr followed by substrate addition by fluorescence assay
Sequence of Rhodesain (Q95PM0 whole entry): as the sequence (Q95PM0 1-450) above
How it was run: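 Rhodesain at 0.8 nM final was pre-incubated 1 h with compound at 20 μM final in 50 mM sodium acetate pH 5.5, 2 mM DTT, 0.01% Triton X-100. Then 10 μM Z-Phe-Arg-AMC was added, and cleavage was read as RFU/sec at 25 °C (ex 355/em 460 nm). E-64 (10 μM) defined 100% inhibition.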

[4] = target: Rhodesain (Trypanosoma brucei rhodesiense) (UniProt Q95PM0); assay: Inhibition of Trypanosoma brucei rhodesain expressed in Pichia pastoris assessed as rato of Kinact to Ki using Z-phe-Arg-AMC as substrate preincubated for 1 hr followed by substrate additon by fluorescence assay
How it was run: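 Time-dependent inactivation study: rhodesain mixed with inhibitor (0, 0.06, 0.12, 0.24, 0.97, 3.9 μM) in assay buffer (50 mM sodium acetate pH 5.5, 2 mM DTT, 0.01% Triton X-100). Aliquots drawn every 10 min, assayed with 10 μM Z-Phe-Arg-AMC, RFU/sec followed 7 min at 25 °C (ex 355/em 460 nm). Analysed by pseudo-first-order inhibition plots.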

Trypanosoma brucei [5] = assay: Antitrypanosomal activity against luciferase expressing Trypanosoma brucei STIB795 bloodstream forms infected in NMRI mouse assessed as parasitic growth inhibition at 50 to 100 mg/kg, ip administered for 4 consecutive days starting at 3 days post infection measured at 24 hrs post dose by live imaging analysis; assay type: functional, organism-based
How it was run: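 Groups of four female mice, each inoculated ip with 1 × 10⁴ bloodstream forms. Groups: control, 50 mg/kg/day and 100 mg/kg/day. Dosing ip in water plus 10% DMSO began 3 days post-infection. Parasitemia followed by live imaging. Moribund mice euthanized once parasitemia was detected.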

Row | Structure (SMILES) | IC50 (Trypanosoma brucei [1]) [µM] | IC50 (HepG2) [µM] | inhibition [2] | inhibition [3] | IC50 (Rhodesain) [µM] | Ratio [4] [M⁻¹ s⁻¹] | Activity (Trypanosoma brucei [5])
1 | O=C(Cc1ccc(OC/C=C/S(=O)(=O)c2ccccc2)cc1)Oc1ccc(C2CCCC2)cc1 | 6.04 | > 20 | inactive |  |  |  | 
2 | CC1(C)C2CC[C@]1(C)C(NC(=O)Cc1ccc(OC/C=C/S(=O)(=O)c3ccccc3)cc1)C2 (some centres not stated) | 10.8 | > 20 | inactive |  |  |  | 
3 | O=C(Cc1ccc(OC/C=C/S(=O)(=O)c2ccccc2)cc1)Oc1ccc2cc(Br)ccc2c1 | 2.18 | > 80 | inactive |  |  |  | 
4 | O=C(N[C@H](/C=C/S(=O)(=O)c1ccccc1)CCc1ccccc1)c1cccc2cccnc12 | 5.97 | > 80 | Active | inactive | 0.8 | 99 | 
5 | CC1(C)C2CC=C(CCOC(=O)Cc3ccc(OC/C=C/S(=O)(=O)c4ccccc4)cc3F)C1C2 (configuration not stated) | 7.03 | > 20 | inactive |  |  |  | 
6 | CC1(C)[C@@H]2CC[C@@](C)(C2)[C@@H]1OC(=O)Cc1ccc(OC/C=C/S(=O)(=O)c2ccccc2)cc1 | 4.04 | 11.9 | inactive |  |  |  | 
7 | O=C(Cc1ccc(OC/C=C/S(=O)(=O)c2ccccc2)cc1)NC12CC3CC(CC(C3)C1)C2 | 11.7 | > 20 | inactive |  |  |  | 
8 | CC1(C)[C@H]2CC=C(CCOC(=O)Cc3ccc(OC/C=C/S(=O)(=O)c4ccccc4)c(Cl)c3)[C@@H]1C2 | 3.04 | > 80 | inactive |  |  |  | 
9 | C[C@H](OC(=O)Cc1ccc(OC/C=C/S(=O)(=O)c2ccccc2)cc1)c1ccc2ccccc2c1 | 5.62 | > 20 | inactive |  |  |  | 
10 | C[C@H](NC(=O)Cc1ccc(OC/C=C/S(=O)(=O)c2ccccc2)cc1)c1ccc2ccccc2c1 | 5.45 | > 20 | inactive |  |  |  | 
11 | O=C(Cc1ccc(OC/C=C/S(=O)(=O)c2ccccc2)cc1)Oc1ccc(C(F)(F)F)cc1 | > 20 | > 20 | inactive |  |  |  | 
12 | CC1(C)C2CC[C@]1(C)C(OC(=O)Cc1ccc(OC/C=C/S(=O)(=O)c3ccccc3)cc1)C2 (some centres not stated) | 7.16 | > 20 | inactive |  |  |  | 
13 | CC1=C[C@@H](OC(=O)Cc2ccc(OC/C=C/S(=O)(=O)c3ccccc3)cc2)C2C[C@H]1C2(C)C | > 20 | > 20 | inactive |  |  |  | 
14 | CC1(C)[C@H]2CC=C(CCOC(=O)Cc3ccc(OC/C=C/S(=O)(=O)c4ccccc4)cc3)[C@@H]1C2 | 2.01 | > 80 | inactive |  |  |  | 
15 | CN1CCC(NC(=O)Cc2ccc(OC/C=C/S(=O)(=O)c3ccccc3)cc2)CC1 | > 20 | > 20 | inactive |  |  |  | 
16 | CCCN1CCC(NC(=O)Cc2ccc(OC/C=C/S(=O)(=O)c3ccccc3)cc2)CC1 | > 20 | > 20 | inactive |  |  |  | 
17 | CC1(C)C2CC=C(COC(=O)Cc3ccc(OC/C=C/S(=O)(=O)c4ccccc4)cc3)C1C2 (configuration not stated) | > 20 | > 20 | inactive |  |  |  | 
18 | COc1cc([C@@H]2c3cc4c(cc3[C@H](O)[C@H]3COC(=O)[C@H]23)OCO4)cc(OC)c1OC [PODOFILOX] |  | 0.008 |  |  |  |  | 
19 | CC(C)c1ccc(OC(=O)Cc2ccc(OC/C=C/S(=O)(=O)c3ccccc3)cc2)cc1 | > 20 | > 20 | inactive |  |  |  | 
20 | O=C(Cc1ccc(OC/C=C/S(=O)(=O)c2ccccc2)cc1)Nc1cccc2cccnc12 | 0.76 | > 80 | inactive |  |  |  | inactive
21 | O=C(Cc1ccc(OC/C=C/S(=O)(=O)c2ccccc2)cc1)OC1CCC[C@@H]2CCCC[C@H]12 (some centres not stated) | 5.63 | > 20 | inactive |  |  |  | 
22 | Cc1ccc(C(=O)Nc2ccc(S(=O)(=O)O)c3cc(S(=O)(=O)O)cc(S(=O)(=O)O)c23)cc1NC(=O)c1cccc(NC(=O)Nc2cccc(C(=O)Nc3cc(C(=O)Nc4ccc(S(=O)(=O)O)c5cc(S(=O)(=O)O)cc(S(=O)(=O)O)c45)ccc3C)c2)c1 [SURAMIN] | 0.004 |  |  |  |  |  | 
23 | O=C(Cc1ccc(OC/C=C/S(=O)(=O)c2ccccc2)cc1)Oc1ccc(Cc2ccccc2)cc1 | 1.47 | > 80 | inactive |  |  |  | 
24 | CC(C)CCC[C@@H](C)[C@H]1CC[C@H]2[C@@H]3CC[C@H]4C[C@@H](OC(=O)Cc5ccc(OC/C=C/S(=O)(=O)c6ccccc6)cc5)CC[C@]4(C)[C@H]3CC[C@]12C | > 20 | > 20 | inactive |  |  |  | 
